Measured values: ChEMBL document CHEMBL4190227, “Syntheses, toxicities and anti-inflammation of H2S-donors based on non-steroidal anti-inflammatory drugs” (Eur J Med Chem, 2017)
pIC50: −log10 of the molar value.

system: L02; assay: Cytotoxicity against human LO2 cells assessed as reduction in cell survival after 24 hrs by MTT assay; format: cell-based; conditions: L02, 24 h

With `NC(=S)c1ccc(OC(=O)/C=C/c2ccccc2)cc1` as the compound, how does the pIC50 read?
Its pIC50 is under 3.10.

With `CC(C(=O)Oc1ccc(C(N)=S)cc1)c1ccc(-c2ccccc2)c(F)c1` (configuration not stated) as the compound, how does the pIC50 read?
Its pIC50 is under 3.10.

With `CC(C(=O)Oc1ccc(-c2cc(=S)ss2)cc1)c1cccc(C(=O)c2ccccc2)c1` (configuration not stated) as the compound, how does the pIC50 read?
Its pIC50 is 3.26.

With `O=C(CCCCC1CCSS1)Oc1ccc2ccc(=O)oc2c1` (configuration not stated) as the compound, how does the pIC50 read?
Its pIC50 is 2.59.

system: not listed separately; assay: Drug degradation in phosphate buffer assessed as H2S release by measuring test compound half life at 40 uM measured every 5 mins in presence of TECP by UV-Vis spectrometry; format: physicochemical; conditions: not given
Procedure, shortened: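 Sulfide release at 37.5 °C: donor (40 mM THF stock) added to pH 7.4 phosphate buffer with 1.0 mM TECP; aliquots taken every 5 min into methylene blue cocktail (zinc acetate, N,N-dimethyl-1,4-phenylenediamine, FeCl3 in HCl), A670 read 15 min later; H2S from Na2S calibration curve; concentration vs time curve; four independent experiments.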

For `NC(=S)c1ccc(OC(=O)/C=C/c2ccccc2)cc1`, which half-life at 40 µM is on record?
Its half-life at 40 µM is 4.4 min.

Which half-life at 40 µM does the source give for `CC(C(=O)Oc1ccc(C(N)=S)cc1)c1ccc(-c2ccccc2)c(F)c1` (configuration not stated) here?
The half-life at 40 µM was 3.3 min.

Which half-life at 40 µM does the source give for `CC(C(=O)Oc1ccc(-c2cc(=S)ss2)cc1)c1cccc(C(=O)c2ccccc2)c1` (configuration not stated) here?
The half-life at 40 µM was 3.4 min.

system: not listed separately; assay: Drug degradation in phosphate buffer assessed as H2S release by measuring test compound half life at 40 uM measured every 5 mins in presence of L-cysteine by UV-Vis spectrometry; format: physicochemical; conditions: not given
Procedure, shortened: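 Sulfide release at 37.5 °C: donor (40 mM THF stock) added to pH 7.4 phosphate buffer with 1.0 mM L-cysteine; aliquots taken every 5 min into zinc acetate/N,N-dimethyl-1,4-phenylenediamine/FeCl3 in HCl, A670 read 15 min later; H2S quantified against Na2S standard curve (5–150 μM); release curve plotted vs time; four independent experiments.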

For `O=C(CCCCC1CCSS1)Oc1ccc2ccc(=O)oc2c1` (configuration not stated), which half-life at 40 µM is on record?
The half-life at 40 µM was 4.6 min.

system: HepG2; assay: Cytotoxicity against human HepG2 cells assessed as reduction in cell survival after 24 hrs by MTT assay; format: cell-based; conditions: HepG2, 24 h

With `NC(=S)c1ccc(OC(=O)/C=C/c2ccccc2)cc1` as the compound, how does the pIC50 read?
Its pIC50 is 3.39.

With `CC(C(=O)Oc1ccc(C(N)=S)cc1)c1ccc(-c2ccccc2)c(F)c1` (configuration not stated) as the compound, how does the pIC50 read?
Its pIC50 is 2.77.

With `CC(C(=O)Oc1ccc(-c2cc(=S)ss2)cc1)c1cccc(C(=O)c2ccccc2)c1` (configuration not stated) as the compound, how does the pIC50 read?
The pIC50 was 2.89.

With `O=C(CCCCC1CCSS1)Oc1ccc2ccc(=O)oc2c1` (configuration not stated) as the compound, how does the pIC50 read?
Its pIC50 is 3.04.
